High-throughput results: PubChem, Broad Institute
Most compounds without a hit are left out; they make up all but 3.1% or so of the library.
PAX8 reporter – inhibitors of PAX8-driven TPO luciferase reporter, primary screen, RMG-I cells, single concentration; SteadyGlo, 24 h; inhibition, % at 12.6 µM; 1.2% of 360,000 active; AID 652154, 2013;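 active = mean replicate inhibition at least 60% with every replicate also reaching 60%; inconclusive = only one of the two criteria is met; inactive = mean below 60% and not all replicates reaching 60%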;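 also: luciferase light reporting Pax8 driven TPO promoter activity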
EWS-Fli inh – EWS/Fli-driven NR0B1 reporter inhibitors, primary screen, A673 cells, NR0B1 luciferase, luminescence, MLPCN library; viability-normalised; inhibition, % at 12.6 µM; 0.67% of 350,000 active;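 active = mean inhibition of at least 50% after viability correction, with every replicate also passing that limit; inconclusive = mean reaches 50% but only one of two replicates passes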;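 also: firefly luciferase signal divided by Alamar Blue viability fluorescence both relative to DMSO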
PGC1a acetyl inh – inhibitors of PGC1a acetylation signal, primary screen, cell-based, U2OS, AlphaScreen, inhibitor mode. AlphaScreen anti-acetyl-lysine; with virally co-expressed GCN5 acetyltransferase. inhibition, % at 15.6 µM. 0.17% of 350,000 active;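 active = every replicate shows inhibition of at least 40%; inconclusive = mean inhibition at least 40% but some replicate below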
HIV Env fusion – inhibitors of HIV-1 Env-driven cell-cell fusion, primary screen, HeLa-JRFL effector, CEM21 target cells, luciferase; inhibition, % at 12.3 µM; 1.1% of 360,000 active; AID 651610, 2012;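 active = mean replicate inhibition score of at least 50 and every replicate individually at or above 50; inconclusive = only one of the two criteria met; inactive = mean below 50 and not all replicates reaching 50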
FGF22 binding – binders of human FGF22 protein, primary screen, FGF22 synaptogenesis inhibitor project, biophysical, thermal shift, single point; recombinant FGF22 thermal shift, SYPRO orange fluorescence; percent of sucrose octasulfate shift, DMSO zero; activity (Tm shift, normalised), % at 9.99 µM; AID 651658, 2012; 1.5% of 340,000 active;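 active = mean Tm shift, scaled 0 neutral to 100 positive control, at about 1.3% or above, every replicate too, limit read from the data; inconclusive = no clear call, values can overlap the other calls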
Target sequence (Q9HCT0 whole entry, looked up): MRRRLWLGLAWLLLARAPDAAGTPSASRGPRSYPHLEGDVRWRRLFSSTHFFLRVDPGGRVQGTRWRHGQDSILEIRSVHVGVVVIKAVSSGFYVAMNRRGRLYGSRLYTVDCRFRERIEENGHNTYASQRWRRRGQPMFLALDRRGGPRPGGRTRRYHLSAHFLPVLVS
FN deposition inh – inhibitors of fibronectin matrix deposition, primary screen, AH1F cells, Alexa488-fibronectin fluorescence, plate reader; AH1F fibroblasts, overnight; inhibition, % at 12.6 µM; 0.086% of 350,000 active;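 active = mean inhibition across replicates of 30% or more, regardless of how many single replicates reach that level; inconclusive = mean under 30% yet at least half of replicates reach 30%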
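test system = AH1F fibroblasts assembling fluorescent fibronectin matrix | quantity = 10000 AH1F cells per well | buffer or medium = DMEM plus 2% serum, read in PBS | doses = single dose, pinned | incubation = 1 h cell attachment, overnight exposure to compound and label | detection = fluorescence at 485 nm excitation, 525 nm emission | read-out basis = inhibition from reduced deposited-fibronectin fluorescence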
A number is an active result; 0 = inactive; ? = inconclusive; - = no result shown; [ ] = dose if it differs, or a comment.

SMILES | PAX8 reporter | EWS-Fli inh | PGC1a acetyl inh | HIV Env fusion | FGF22 binding | FN deposition inh
Cc1ccc(Nc2cc(C)nc(NCc3ccccc3)n2)cc1 | 0 | 0 | - | 151 | 0 | 0
C/[N+]([O-])=C/c1c(OCc2ccc(Cl)cc2Cl)ccc2ccccc12 | 0 | 0 | - | 0 | 45 | 0
O=C(CSc1nnc(-c2ccc(Br)cc2)o1)Nc1cccc(C(=O)O)c1 | 83 | - | 0 | 88 | 0 | -
CN1/C(=C\C=C(C#N)C#N)C(C)(C)c2ccccc21 | 0 | 0 | 0 | 0 | 0 | 0
C[C@@H]1CN([C@H](C)CO)C(=O)c2cccc(NS(C)(=O)=O)c2O[C@H]1CN(C)Cc1ccc(C(=O)O)cc1 | - | 0 | 0 | - | 0 | -
O=C1NCCN(Cc2cccc(Oc3ccccc3)c2)C1CC(=O)N1CCCCC1 (centres undefined) | 0 | 0 | - | 71.7 | 0 | 0
CNC(=O)C[C@H]1CC[C@@H]2[C@@H](COc3ccc(NC(=O)NCc4ccccc4)cc3C(=O)N2C)O1 | 0 | 0 | 0 | 0 | 0 | 0
CN(C)C(=O)C[C@@H]1CC[C@@H]2[C@@H](COc3ccc(NC(=O)c4ccc(F)c(F)c4)cc3C(=O)N2C)O1 | 0 | 0 | 0 | 0 | 0 | 0
Cc1ccc(CNC(=O)Cc2ccc(-n3cccc3)cc2)cc1 | 0 | - | 0 | 0 | - | 0
CC1(NC(=O)CC(c2ccccc2)(c2ccccc2)c2ccccc2)CCN(CCCc2ccccc2)C1=O (centres undefined) | 66 | 0 | 0 | 0 | 0 | 0
C[C@@H]1CN([C@@H](C)CO)C(=O)c2cccc(NC(=O)C3CC3)c2O[C@@H]1CN(C)C(=O)Nc1cccc2ccccc12 | 0 | 0 | - | 0 | 0 | -
O=C(c1cnn2c(C(F)F)cc(-c3ccccc3)nc12)N1CCN(Cc2ccc3c(c2)OCO3)CC1 | 0 | - | - | 58 | 0 | 0
C[C@H](CO)N1C[C@H](C)[C@@H](CN(C)C(=O)CC2CC2)Oc2ncc(C#C[C@@H](C)O)cc2C1=O | - | 0 | 0 | 0 | 0 | 0
CCOC(=O)C1=C(O)/C(=C/c2ccc(OCC(=O)O)c(OCC)c2)SC1=Nc1ccccc1 | 0 | 0 | - | 0 | 43.0 | 0
COCc1cc(C)nc(SCc2nc3ccccc3c(=O)[nH]2)c1C#N | 0 | 0 | 0 | 0 | 43 | 0
C/C(=N\NC(=O)CN1CCCCC1)c1ccccc1O | 0 | 0 | 44 | 0 | 0 | 0
CCc1ccc(-c2nc(CN3CCC(C(=O)NCc4ccccc4OC)CC3)c(C)o2)cc1 | 0 | - | - | 0 | - | 0
N=c1c2c(n(Cc3ccc(F)cc3)c3c1CCC3)CCCC2 | 68.8 | 0 | 0 | 0 | 0 | 0
C=CC[C@H](CC(=O)N(CCO)Cc1ccccc1)C(=O)N[C@H](COC(=O)[C@H](CC=C)CC(=O)OC(C)(C)C)Cc1ccccc1 | 0 | 0 | - | 0 | 0 | 0
Brc1ccc2ncnc(NCc3ccco3)c2c1 | 0 | - | 0 | 66.8 | - | 0
COc1cc(OC)c(NC2=CC(=O)C(=O)c3ccccc32)cc1Cl | 93 | 0 | 0 | 0 | 0 | 0
Cc1occc1C(=O)N/N=C/C=C/c1ccc(N(C)C)cc1 | 0 | - | 0 | 0 | 0 | -
C[C@@H]1CN([C@H](C)CO)S(=O)(=O)c2ccc(-c3ccncc3)cc2O[C@H]1CN(C)C(=O)CC1CC1 | - | 0 | 0 | 0 | 0 | -
Cc1cc(C)cc(NC(=S)N=Nc2c(O)n(C)c3ccc(S(=O)(=O)N4CCOCC4)cc23)c1 | 0 | 0 | 0 | 0 | 0 | 0
Oc1ccc(CCNc2c3ccccc3nc3ccccc23)cc1O | 0 | 70 | - | 0 | 0 | 0
C=CCC[C@H](Cc1ccc(F)cc1)C(=O)OC[C@H](Cc1c[nH]c2ccccc12)NC(=O)[C@@H](CC=C)CC(=O)N[C@@H](CO)Cc1ccccc1 | 0 | 0 | - | 0 | 0 | 32
CCOC(=O)c1c(NC(=O)C(C)N2CCN(C(=O)c3ccco3)CC2)sc2c1CCCC2 (centres undefined) | - | - | 0 | 56.2 | - | 0
O=C(N(Cc1ccccc1)c1ccccn1)C12CC3CC(CC(C3)C1)C2 | - | - | - | 122 | - | 0
O=C1OC[C@@H]2CCCN2C(=O)[C@@H](CC(=O)N(CCO)Cc2ccccc2)C/C=C\CC[C@H]1Cc1ccc(F)cc1 | 0 | 0 | 0 | 0 | 0 | 0
